Laboratory results taken from ChEMBL document CHEMBL1629542, “Epigallocatechin gallate inactivates clinical isolates of herpes simplex virus” (Antimicrob Agents Chemother, 2008).
The source made the active and inactive calls. The calls are words filed in the database; no cut-off is given here.

Legend:
[1] = tested on: Human alphaherpesvirus 1; experiment: Antiviral activity against Human herpesvirus 1 isolate P56 infected in African green monkey vero cells assessed as reduction in viral titer at 100 uM; type: functional, organism-based
Procedure, shortened: (§1)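 Laboratory HSV-1 F1 or patient-swab HSV-1 isolates were prepared as clarified Vero supernatants. They were incubated 1 h with a range of EGCG concentrations in RPMI 1640/1% FCS at pH 7.4. Titres were determined on Vero cells by 5-day CPE endpoint (Reed-Muench). IC99 was read graphically as 99% titre drop from untreated; mean ± SD, three experiments.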

[2] = tested on: Human alphaherpesvirus 2; experiment: Antiviral activity against Human herpesvirus 2 isolate P11 infected in African green monkey CV1 cells assessed as log reduction in viral titer at 100 uM within 10 mins; type: functional, CV-1
Procedure, shortened: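 HSV-2 clinical isolates from clarified CV-1 supernatants were held with 100 μM EGCG for timed intervals, from 10 min onward. Surviving virus was titrated on CV-1 cells by 10-fold dilution and 5-day CPE scoring, with TCID50 by Reed-Muench. Values are mean ± SD, three experiments.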

[3] = tested on: Human alphaherpesvirus 2; experiment: Antiviral activity against Human herpesvirus 2 isolate P27 infected in African green monkey CV1 cells assessed as log reduction in viral titer at 100 uM within 10 mins; type: functional, CV-1
Procedure, shortened: (§2)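 Time course: clarified CV-1 supernatant of HSV-2 (clinical isolates or strain 333) was exposed to 100 μM EGCG for increasing times. It was then titrated by tenfold dilution on CV-1 cells, three wells per dilution, for 5 days at 37°C with CPE read-out. Reed-Muench TCID50 was compared with the untreated titer. Mean of three separate experiments.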

[4] = tested on: Human alphaherpesvirus 2; experiment: Antiviral activity against Human herpesvirus 2 isolate P47 infected in African green monkey CV1 cells assessed as log reduction in viral titer at 100 uM within 10 mins; type: functional, CV-1; procedure, shortened: as §2
[5] = tested on: Human alphaherpesvirus 2; experiment: Antiviral activity against Human herpesvirus 2 isolate P2 infected in African green monkey CV1 cells assessed as log reduction in viral titer at 100 uM within 20 mins; type: functional, CV-1; procedure, shortened: as §2
[6] = tested on: Human alphaherpesvirus 1; experiment: Antiviral activity against Human herpesvirus 1 isolate P15 infected in African green monkey vero cells assessed as log reduction in viral titer at 100 uM after 40 to 60 mins; type: functional
Procedure, shortened: (§3)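 In the time course, HSV-1 clinical isolates (clarified Vero supernatants) were exposed to 100 μM EGCG for varying times up to 60 min. Residual infectivity was then titrated on Vero cells by 5-day CPE endpoint with Reed-Muench calculation. Mean ± SD of three separate experiments.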

[7] = tested on: Human alphaherpesvirus 1; experiment: Antiviral activity against Human herpesvirus 1 isolate P15 infected in African green monkey vero cells assessed as log reduction in viral titer at 100 uM after 30 mins; type: functional; procedure, shortened: as §3
[8] = tested on: Human alphaherpesvirus 1; experiment: Antiviral activity against Human herpesvirus 1 isolate P38 infected in African green monkey vero cells assessed as log reduction in viral titer at 100 uM after 30 mins; type: functional; procedure, shortened: as §3
[9] = tested on: Human alphaherpesvirus 1; experiment: Antiviral activity against Human herpesvirus 1 isolate P32 infected in African green monkey vero cells assessed as log reduction in viral titer at 100 uM within 20 mins; type: functional; procedure, shortened: as §3
[10] = tested on: Human alphaherpesvirus 1; experiment: Antiviral activity against Human herpesvirus 1 F1 assessed as decrease in labeled gD envelope glycoprotein at 100 uM after 2 hrs by electron microscopy; type: functional, organism-based
Procedure, shortened: (§4)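 Purified HSV-1 F1 virions were treated with 100 μM EGCG for 2 h, fixed in glutaraldehyde/paraformaldehyde and LR White-embedded without osmium. Nickel-grid sections were blocked with BSA and goat serum, then labelled overnight with anti-gB or anti-gD monoclonal (1:15) and 15 nm colloidal gold. Labelled versus unlabelled particles were counted in 10 fields of 100 particles; mean ± SD.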

[11] = tested on: Human alphaherpesvirus 1; experiment: Antiviral activity against Human herpesvirus 1 F1 assessed as decrease in labeled gB envelope glycoprotein at 100 uM after 2 hrs by electron microscopy; type: functional, organism-based; procedure, shortened: as §4
[12] = tested on: Human alphaherpesvirus 1; experiment: Antiviral activity against Human herpesvirus 1 isolate P42 infected in African green monkey vero cells assessed as reduction in viral titer; type: functional, organism-based; conditions: Human alphaherpesvirus 1, isolate P42, Vero; procedure, shortened: as §1
[13] = tested on: Human alphaherpesvirus 1; experiment: Antiviral activity against Human herpesvirus 1 isolate P42 infected in African green monkey vero cells assessed as log reduction in viral titer at 50 uM; type: functional; procedure, shortened: as §1
[14] = tested on: Human alphaherpesvirus 1; experiment: Antiviral activity against Human herpesvirus 1 isolate P15 infected in African green monkey vero cells assessed as reduction in viral titer at 100 uM; type: functional, organism-based; procedure, shortened: as §1
[15] = tested on: Human alphaherpesvirus 1; experiment: Antiviral activity against Human herpesvirus 1 isolate P25 infected in African green monkey vero cells assessed as reduction in viral titer at 100 uM; type: functional, organism-based; procedure, shortened: as §1
[16] = tested on: Human alphaherpesvirus 1; experiment: Antiviral activity against Human herpesvirus 1 isolate P38 infected in African green monkey vero cells assessed as reduction in viral titer at 100 uM; type: functional, organism-based; procedure, shortened: as §1
[17] = tested on: Human alphaherpesvirus 2; experiment: Antiviral activity against Human herpesvirus 2 strain 333 infected in African green monkey CV1 cells assessed as log reduction in viral titer at 100 uM; type: functional, CV-1
Procedure, shortened: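 Lab strain HSV-2 333 was grown and titrated either in CV-1 cells or in Vero cells. Virus was incubated with 100 μM EGCG for 60 min, then titrated as tenfold dilutions for 5 days at 37°C with CPE scoring. Reed-Muench TCID50 of treated versus control virus gave the titer decrease. Mean of three experiments.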

[18] = tested on: Human alphaherpesvirus 2; experiment: Antiviral activity against Human herpesvirus 2 isolate P11 infected in African green monkey CV1 cells assessed as log reduction in viral titer at 12.5 uM; type: functional, CV-1
Procedure, shortened: (§5)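 HSV-2 patient-swab isolates were grown as clarified CV-1 supernatants and incubated 1 h with a range of EGCG concentrations (RPMI 1640/1% FCS, pH 7.4). They were titrated on CV-1 cells from 10-fold dilutions by 5-day CPE at 37°C, with Reed-Muench TCID50. IC99 was derived graphically as 99% reduction from zero-drug titre; mean ± SD, three experiments.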

[19] = tested on: Human alphaherpesvirus 2; experiment: Antiviral activity against Human herpesvirus 2 isolate P2 infected in African green monkey CV1 cells; type: functional, organism-based; conditions: Human alphaherpesvirus 2, isolate P2, CV-1; procedure, shortened: as §5
[20] = tested on: Human alphaherpesvirus 2; experiment: Antiviral activity against Human herpesvirus 2 isolate P12 infected in African green monkey CV1 cells; type: functional, organism-based; conditions: Human alphaherpesvirus 2, isolate P12, CV-1; procedure, shortened: as §5
[21] = tested on: Human alphaherpesvirus 2; experiment: Antiviral activity against Human herpesvirus 2 isolate P22 infected in African green monkey CV1 cells; type: functional, organism-based; conditions: Human alphaherpesvirus 2, isolate P22, CV-1
Procedure, shortened: (§6)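 HSV-2 (clinical swab isolates or strain 333) was grown in CV-1 cells and used as clarified supernatant. Virus was exposed to graded EGCG for 1 h in RPMI 1640 with 1% FCS, pH 7.4. Tenfold dilutions were titrated on CV-1 cells, three wells each, 5 days at 37°C, scoring CPE. TCID50 was calculated by Reed-Muench. IC99 was read graphically as 99% titer drop from the zero-concentration titer. Mean of three experiments.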

[22] = tested on: Human alphaherpesvirus 2; experiment: Antiviral activity against Human herpesvirus 2 isolate P47 infected in African green monkey CV1 cells; type: functional, organism-based; conditions: Human alphaherpesvirus 2, isolate P47, CV-1; procedure, shortened: as §6
[23] = tested on: Human alphaherpesvirus 2; experiment: Antiviral activity against Human herpesvirus 2 isolate P2 infected in African green monkey CV1 cells assessed as log reduction viral titer at 50 uM; type: functional, CV-1; procedure, shortened: as §6
[24] = tested on: Human alphaherpesvirus 2; experiment: Antiviral activity against Human herpesvirus 2 isolate P11 infected in African green monkey CV1 cells assessed as log reduction viral titer at 50 uM; type: functional, CV-1; procedure, shortened: as §5
[25] = tested on: Human alphaherpesvirus 2; experiment: Antiviral activity against Human herpesvirus 2 isolate P12 infected in African green monkey CV1 cells assessed as log reduction viral titer at 50 uM; type: functional, CV-1; procedure, shortened: as §5
[26] = tested on: Human alphaherpesvirus 2; experiment: Antiviral activity against Human herpesvirus 2 isolate P2 infected in African green monkey CV1 cells assessed as log reduction viral titer at 12.5 ug/ml; type: functional, CV-1; procedure, shortened: as §6
[27] = tested on: Human alphaherpesvirus 1; experiment: Antiviral activity against Human herpesvirus 1 isolate P38 infected in African green monkey vero cells assessed as log reduction in viral titer at 50 uM; type: functional; procedure, shortened: as §1

O=C(O[C@@H]1Cc2c(O)cc(O)cc2O[C@@H]1c1cc(O)c(O)c(O)c1)c1cc(O)c(O)c(O)c1 [EPIGALOCATECHIN GALLATE]
Activity [1]: Active
FC [2]: 2
FC [3]: 2
FC [4]: 2
FC [5]: 3
FC [6]: 3
FC [7]: 2
FC [8]: 2
FC [9]: 3
Activity [10]: Active
Activity [11]: Active
IC99 [12]: 49.1 µM
FC [13]: 2
Activity [14]: Active
Activity [15]: Active
Activity [16]: Active
FC [17]: 4
FC [18]: >=2
IC99 [19]: 12.3 µM
IC99 [20]: 12.5 µM
IC99 [21]: 12.5 µM
IC99 [22]: 12.5 µM
FC [23]: >4
FC [24]: >4
FC [25]: >4
FC [26]: 3.15
FC [27]: 2
